DENV2 CPE – inhibitors of DENV2 cytopathic effect | 350,000 tested, 1.7% active | DENV2-infected cells, cytopathic effect rescue, plate reader | CPE inhibition, % at 9.99 µM; in the data active means CPE inhibition above about 20%, passing the limit was not always enough; inconclusive means no clear call, values can overlap the other calls; tested in BHK-21 cells;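 further: 0% = median of neutral control wells and 100% = median of positive control wells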
FN deposition inh – fibronectin deposition inhibition; inhibition, % at 12.6 µM; 350,000 tested, 0.086% active; AH1F fibroblasts, Alexa488-fibronectin deposition fluorescence, overnight;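 active means mean inhibition across replicates of 30% or more, regardless of how many single replicates reach that level; inconclusive means mean under 30% yet at least half of replicates reach 30%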;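 further: positive control wells lacked labelled fibronectin entirely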
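Material: AH1F fibroblast monolayer depositing Alexa488-labelled fibronectin into matrix / Amount: 10000 AH1F cells per well / Signal: fluorescence 485/525 nm / Medium: DMEM, 2% serum / Compound: single dose, pinned / Incubation: 1 h cell adhesion before compound, then overnight fibronectin incubation / Reagent: Alexa488-FN, 24 nM final / Read-out: inhibition of fibronectin deposition signal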
PglD DTNB – PglD (C. jejuni) enzyme inhibition; purified PglD enzyme, DTNB colorimetric CoA detection; inhibition, % at 12.5 µM; 360,000 tested, 0.098% active; in the data active means inhibition above about 16%, passing the limit was not always enough; inconclusive means no clear call, values can overlap the other calls
Env fusion inh – blocks HIV Env-driven cell-cell fusion. HeLa-JRFL Env/CEM21 cell fusion, luciferase. inhibition, % at 12.3 µM. 360,000 tested, 1.1% active;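 active means mean replicate inhibition score of at least 50 and every replicate individually at or above 50; inconclusive means only one of the two criteria met; inactive means mean below 50 and not all replicates reaching 50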;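 further: 0% = plate neutral controls and 100% = maraviroc near 300 nM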
Ecoli rRNA inh – inhibits bacterial ribosomal RNA function over humanized ribosomes; E. coli WT GFP vs humanized-ribosome RFP mutants, fluorescence, 24 h; stronger effect = lower value; DMSO median 0, no signal -100; GFP signal change (wild-type ribosome), % (test concentration not listed); 350,000 tested, 1.6% active;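 active means significant combined selectivity score with lowered wild-type GFP, culture density cut under 30%, mutant RFP and density less affected; inactive means any of these conditions unmet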
PGC1a acetyl inh – lowers PGC1a acetylation signal in U2OS cells. inhibition, % at 15.6 µM. AlphaScreen anti-acetyl-lysine; with virally co-expressed GCN5 acetyltransferase. 350,000 tested, 0.17% active;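 active means every replicate shows inhibition of at least 40%; inconclusive means mean inhibition at least 40% but some replicate below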;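 further: 0% = neutral control wells and 100% = positive control wells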
AID977621 – wild-type E. coli growth inhibition versus H69 humanized strain – H69 mutant RFP, wild-type GFP, cherry-pick, dose response; activity change, negative = inhibition at 50 µM; shares compounds with Ecoli rRNA inh; 1,900 tested, under 10 active; fluorescence, 24 h;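 active means Wild-type ribosome reporter drop at least double the humanized mutant ribosome reporter drop, growth loss under a set limit; inconclusive means no clear call, values can overlap the other calls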;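 further: wild-type GFP and H69 mutant RFP strains grown together 50/50 in each well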
AID977628 – growth of wild-type and h24-humanized E. coli strains – h24 mutant RFP vs wild-type GFP, cherry-pick, dose response; activity change, negative = inhibition at 50 µM; 1,900 tested, under 10 active; shares compounds with Ecoli rRNA inh; E. coli WT GFP strain growth, fluorescence, 24 h; AID 977628;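 active means compound lowering the normal-ribosome reporter at least twice as much as the humanized-ribosome reporter, growth loss under a set limit; inconclusive means no clear call, values can overlap the other calls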;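 further: wild-type GFP and h24 humanized RFP strains co-cultured 1 to 1 per well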
* hit, by the source's call; ? = inconclusive; . = not tested or not shown; [ ] = dose if it differs, or a comment. Most compounds without a hit are left out; they make up all but 3.5% or so of the library.

SMILES	DENV2 CPE	FN deposition inh	PglD DTNB	Env fusion inh	Ecoli rRNA inh	PGC1a acetyl inh	AID977621	AID977628
COc1ccc2c3c(n(C)c2c1)[C@@H](CO)N(C(C)=O)CC31CN(C(=O)C2CC2)C1	-6	.	.	.	3	-2	.	.
COc1cc(C(=O)NCCc2c[nH]c3ccccc23)ccc1OCc1c(C)noc1C	2	-1	5	4	-38*	-2	-13	?
O=C(CSc1nc2ccccc2c(=O)n1-c1ccc(F)cc1F)NC1CC1	-2	-2	0	29	5	-22	.	.
Cc1ccc(S(=O)(=O)N[C@@H]2C=C[C@@H](CC(=O)O)O[C@H]2CO)cc1	5	.	1	43[16.7 µM]	0	12	.	.
Cc1onc(-c2ccccc2Cl)c1C(=O)N1CCN(Cc2ccc3c(c2)OCO3)CC1	.	.	0	20	-20*	5	7.1	-9.4
COc1cccc(C(=O)N2C[C@@H]3[C@H](c4ccccc42)[C@H](CO)N3C(=O)c2ccc(F)cc2)c1	-9	-3	-7	.	3	2	.	.
COc1cccc(C(=O)c2c[nH]c(C(=O)NCc3cccnc3)c2)c1	-7	.	.	27	-29*	-86	.	-10
O=C(C[C@H]1CC[C@H]2[C@@H](COC[C@H](O)CN2CC2CCOCC2)O1)NCC1CCCCC1	14	-5	0	.	5	-4	.	.
CC(=O)Nc1ccc(OCc2nnc(-c3ccccc3)o2)cc1	-1	2	1	-23	-23*	.	?	-17
Cc1cc(NC(=O)CCCn2cc([N+](=O)[O-])cn2)n(Cc2ccc(F)cc2)n1	?	-2	.	4	-23*	4	0.39	?
COc1cc(/C=N/Nc2ccccn2)cc(OC)c1O	-9	-18	.	-65	17	40	.	.
CC1C=NC(S(=O)(=O)N2CC[C@H]3[C@@H](CO)N(C)c4ccc(-c5ccccc5F)cc4[C@H]32)=N1 (some centres undefined)	-5	-10	-2	.	-17	10	.	.
O=C(O)C[C@H]1C[C@H]2c3cc(NC(=O)C4CCOCC4)ccc3O[C@H]2[C@H](CO)O1	-5	6	.	.	2	-5	.	.
Cc1noc(C)c1NC(=O)N(C)C[C@H]1OCCCC[C@H](C)Oc2ccc(NS(C)(=O)=O)cc2C(=O)N([C@@H](C)CO)C[C@@H]1C	-2	.	2	-20[16.7 µM]	2	15	.	.
O=C(c1ccc2c(c1)OCO2)N(c1ccccc1)C1C=CS(=O)(=O)C1 (centres undefined)	.	.	-2	.	.	-5	.	.
CCCC(=O)N1CCC(Cc2ccccc2)CC1	-2	5	-1	-10	10	.	.	.
O=S1(=O)c2ccccc2C(O)(c2ccccc2)c2ccccc21	-5	9	-2	.	-21*	1	.	?
CCCNC(=O)N1CCC2(CC1)CN(C(=O)CCC)[C@@H](CO)c1[nH]c3cc(OC)ccc3c12	12	.	.	.	-2	5	.	.
O=C(COC(=O)CCC(=O)c1ccc(F)cc1)Nc1cccc(S(=O)(=O)N2CCCC2)c1	5	-7	.	-8	-21*	.	-21	-11
CCCCCCCCCCOC(=O)Cn1c(COc2ccccc2C)[n+](C)c2ccccc21	.	.	-2	.	-54	.	.	.
Cc1ccc(C(=O)Nc2ccc3ncccc3c2)cc1	3	1	2	-20	-16*	.	.	-12
O=C(Nc1ccccc1)N1CCCCN2[C@@H](CO)[C@H](c3ccc(Br)cc3)[C@@H]2C1	?	.	0	.	-23*	-12	.	?
CCOC(=O)c1cnc2ccc(OCC)cc2c1NCCCN1CCOCC1	-2	-4	9	-4	-22*	13	2	?
CCOC(=O)c1sc(NC(=O)CN2CCN(c3ccccc3)CC2)nc1C	-2	-10	6	-10	-20*	.	.	-19
CN(Cc1ccccc1NS(=O)(=O)c1ccc(Cl)cc1)C1CCCCC1	-3	-8	-8	19	-29*	-11	-6.9	?
SMILES	DENV2 CPE	FN deposition inh	PglD DTNB	Env fusion inh	Ecoli rRNA inh	PGC1a acetyl inh	AID977621	AID977628
CCCCOc1ccc(-c2nnn(CCC(=O)N3CCOCC3)n2)cc1	11	.	2	.	-22*	18	4	-8.5
CCN1C(=O)C(CC(=O)Nc2ccc(F)cc2)N(CCCN2CCN(c3ccc(F)cc3)CC2)C1=S (centres undefined)	-7	-11	.	-7	-53*	.	-4.8	?
CN(C)C(CNS(=O)(=O)c1cc([N+](=O)[O-])ccc1Cl)c1ccco1 (centres undefined)	4	-5	.	-4	-2.3*	.	.	-12
COCC(=O)N(C)C[C@H]1Oc2ncc(-c3ccccc3OC)cc2C(=O)N([C@@H](C)CO)C[C@H]1C	-2	-2	.	.	1	2	.	.
O=C(C[C@@H]1C[C@@H]2c3cc(NC(=O)Nc4ccccc4F)ccc3O[C@@H]2[C@@H](CO)O1)NC1CCCC1	10	-3	-1	2[16.7 µM]	-1	-8	.	.
Cc1noc2ncnc(SCc3ccc(C(F)(F)F)cc3)c12	7	-8	3	-10	-21*	-11	-2.2	?
CCC(=O)N1[C@H](CO)[C@H](c2ccc(-c3cccnc3)cc2)[C@H]1CN(CC)C(C)=O	4	.	-2	.	2	8	.	.
C=CCSc1cc(C)nc2c(-c3ccccc3)c(C)nn12	3	-7	0	48	-38*	0	-7.6	-4.8
O=C1OCCC1Sc1nnc(-c2ccccc2)o1 (centres undefined)	.	.	3	.	.	-13	.	.
O=C(c1cccc2c1-c1ccccc1C2)N1CCCCC1	-1	7	.	-1	-22*	.	-11	?
CC(=O)N(C)C[C@H]1Oc2ncc(C#CC3(O)CCCC3)cc2C(=O)N([C@@H](C)CO)C[C@H]1C	-4	3	4	-20[16.7 µM]	7	7	.	.
Cc1noc(C)c1S(=O)(=O)N(C)C[C@@H]1OCCCC[C@@H](C)Oc2ccc(NS(=O)(=O)c3cn(C)cn3)cc2C(=O)N([C@H](C)CO)C[C@@H]1C	-3	5	-2	-8[16.7 µM]	2	-2	.	.
CC(=O)N(c1ccccc1C)C1CCCC1	-5	-1	1	.	2	-5	.	.
